From ChEMBL document CHEMBL4190234, “Design, synthesis and anticancer activity of new monastrol analogues bearing 1,3,4-oxadiazole moiety” (Eur J Med Chem, 2017)

Columns and labels:
Type in all cases: functional
[1] = tested on: 786-0; test: Growth inhibition of human 786-0 cells at 10 uM incubated for 48 hrs by sulforhodamine B assay relative to control; details: 786-0, 48 h, read-out: GI
Procedure, shortened: (§1)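 Single-dose screen at 10 μM final: cells in RPMI 1640, 5% FBS, 2 mM L-glutamine, plated 5,000–40,000/well, preincubated 24 h at 37°C, 5% CO2; drug 48 h; adherent cells fixed with 10% TCA, suspension cells with 16% TCA; SRB stain, absorbance 515 nm; percentage growth versus untreated control, with time-zero plates.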

[2] = tested on: HCT-15; test: Growth inhibition of human HCT15 cells at 10 uM incubated for 48 hrs by sulforhodamine B assay relative to control; details: HCT-15, 48 h, read-out: GI; procedure, shortened: as §1
[3] = tested on: MOLT-4; test: Growth inhibition of human MOLT4 cells at 10 uM incubated for 48 hrs by sulforhodamine B assay relative to control; details: MOLT-4, 48 h, read-out: GI; procedure, shortened: as §1
[4] = tested on: SF-268; test: Growth inhibition of human SF268 cells at 10 uM incubated for 48 hrs by sulforhodamine B assay relative to control; details: SF-268, 48 h, read-out: GI
Procedure, shortened: (§2)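 NCI single-dose screen: cells grown in RPMI 1640 with 5% FBS and 2 mM L-glutamine, plated at 5,000–40,000 cells/well and preincubated 24 h at 37 °C, 5% CO2. Compounds taken from DMSO stock and tested at final 10 µM for 48 h. Cells fixed with TCA, stained with 0.4% SRB, absorbance read at 515 nm. Percentage growth calculated against untreated controls; controls held DMSO at the same dilution.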

[5] = tested on: DU-145; test: Growth inhibition of human DU145 cells at 10 uM incubated for 48 hrs by sulforhodamine B assay relative to control; details: DU-145, 48 h, read-out: GI; procedure, shortened: as §1
[6] = tested on: SF-539; test: Growth inhibition of human SF539 cells at 10 uM incubated for 48 hrs by sulforhodamine B assay relative to control; details: SF-539, 48 h, read-out: GI; procedure, shortened: as §2
[7] = tested on: OVCAR-3; test: Growth inhibition of human OVCAR3 cells at 10 uM incubated for 48 hrs by sulforhodamine B assay relative to control; details: OVCAR-3, 48 h, read-out: GI; procedure, shortened: as §1
[8] = tested on: CCRF-CEM; test: Growth inhibition of human CCRF-CEM cells at 10 uM incubated for 48 hrs by sulforhodamine B assay relative to control; details: read-out: GI; procedure, shortened: as §1
[9] = tested on: OVCAR-8; test: Growth inhibition of human OVCAR8 cells at 10 uM incubated for 48 hrs by sulforhodamine B assay relative to control; details: OVCAR-8, 48 h, read-out: GI; procedure, shortened: as §1
[10] = tested on: HCC 2998; test: Growth inhibition of human HCC2998 cells at 10 uM incubated for 48 hrs by sulforhodamine B assay relative to control; details: HCC 2998, 48 h, read-out: GI; procedure, shortened: as §1
[11] = tested on: BT-549; test: Growth inhibition of human BT549 cells at 10 uM incubated for 48 hrs by sulforhodamine B assay relative to control; details: BT-549, 48 h, read-out: GI; procedure, shortened: as §1
[12] = tested on: A498; test: Growth inhibition of human A498 cells at 10 uM incubated for 48 hrs by sulforhodamine B assay relative to control; details: A498, 48 h, read-out: GI; procedure, shortened: as §1
[13] = tested on: OVCAR-4; test: Growth inhibition of human OVCAR4 cells at 10 uM incubated for 48 hrs by sulforhodamine B assay relative to control; details: OVCAR-4, 48 h, read-out: GI; procedure, shortened: as §1
[14] = tested on: MDA-MB-468; test: Growth inhibition of human MDA-MB-468 cells at 10 uM incubated for 48 hrs by sulforhodamine B assay relative to control; details: MDA-MB-468, 48 h, read-out: GI; procedure, shortened: as §1
[15] = tested on: T47D; test: Growth inhibition of human T47D cells at 10 uM incubated for 48 hrs by sulforhodamine B assay relative to control; details: read-out: GI; procedure, shortened: as §2
[16] = tested on: SNB-75; test: Growth inhibition of human SNB75 cells at 10 uM incubated for 48 hrs by sulforhodamine B assay relative to control; details: SNB-75, 48 h, read-out: GI; procedure, shortened: as §2
[17] = tested on: NCI-H226; test: Growth inhibition of human NCI-H226 cells at 10 uM incubated for 48 hrs by sulforhodamine B assay relative to control; details: NCI-H226, 48 h, read-out: GI; procedure, shortened: as §1
[18] = tested on: MCF7; test: Growth inhibition of human MCF7 cells at 10 uM incubated for 48 hrs by sulforhodamine B assay relative to control; details: MCF7, 48 h, read-out: GI; procedure, shortened: as §1
[19] = tested on: MDA-MB-231; test: Growth inhibition of human MDA-MB-231 cells at 10 uM incubated for 48 hrs by sulforhodamine B assay relative to control; details: MDA-MB-231, 48 h, read-out: GI; procedure, shortened: as §1
[20] = tested on: NCI-H322M; test: Growth inhibition of human NCI-H322M cells at 10 uM incubated for 48 hrs by sulforhodamine B assay relative to control; details: read-out: GI; procedure, shortened: as §1
[21] = tested on: SF-295; test: Growth inhibition of human SF295 cells at 10 uM incubated for 48 hrs by sulforhodamine B assay relative to control; details: SF-295, 48 h, read-out: GI; procedure, shortened: as §2
[22] = tested on: IGROV-1; test: Growth inhibition of human IGROV1 cells at 10 uM incubated for 48 hrs by sulforhodamine B assay relative to control; details: IGROV-1, 48 h, read-out: GI; procedure, shortened: as §1
[23] = tested on: HL-60(TB); test: Growth inhibition of human HL-60(TB) cells at 10 uM incubated for 48 hrs by sulforhodamine B assay relative to control; details: HL-60, 48 h, read-out: GI
Procedure, shortened: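 Single dose of 10 µM in the NCI ~60-line panel. Cells grown in RPMI 1640 with 5% FBS and 2 mM L-glutamine, plated and pre-incubated 24 h, then exposed 48 h at 37°C under 5% CO2. Suspension cells fixed with TCA (16% final) and stained with sulforhodamine B, A515 read. Reported as percent growth versus untreated control and as GI%.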

[24] = tested on: SR; test: Growth inhibition of human SR cells at 10 uM incubated for 48 hrs by sulforhodamine B assay relative to control; details: read-out: GI; procedure, shortened: as §2
[25] = tested on: LOX IMVI; test: Growth inhibition of human LOXIMVI cells at 10 uM incubated for 48 hrs by sulforhodamine B assay relative to control; details: read-out: GI; procedure, shortened: as §1
[26] = tested on: UO-31; test: Growth inhibition of human UO31 cells at 10 uM incubated for 48 hrs by sulforhodamine B assay relative to control; details: UO-31, 48 h, read-out: GI; procedure, shortened: as §2
[27] = tested on: K562; test: Growth inhibition of human K562 cells at 10 uM incubated for 48 hrs by sulforhodamine B assay relative to control; details: K562, 48 h, read-out: GI; procedure, shortened: as §1
[28] = tested on: MDA-MB-435; test: Growth inhibition of human MDA-MB-435 cells at 10 uM incubated for 48 hrs by sulforhodamine B assay relative to control; details: MDA-MB-435, 48 h, read-out: GI; procedure, shortened: as §1
[29] = tested on: HOP-92; test: Growth inhibition of human HOP92 cells at 10 uM incubated for 48 hrs by sulforhodamine B assay relative to control; details: HOP-92, 48 h, read-out: GI; procedure, shortened: as §1
[30] = tested on: SK-MEL-2; test: Growth inhibition of human SK-MEL-2 cells at 10 uM incubated for 48 hrs by sulforhodamine B assay relative to control; details: SK-MEL-2, 48 h, read-out: GI; procedure, shortened: as §2

| Compound | inhibition of growth at 10 µM [1] [%] | inhibition of growth at 10 µM [2] [%] | inhibition of growth at 10 µM [3] [%] | inhibition of growth at 10 µM [4] [%] | inhibition of growth at 10 µM [5] [%] | inhibition of growth at 10 µM [6] [%] | inhibition of growth at 10 µM [7] [%] | inhibition of growth at 10 µM [8] [%] | inhibition of growth at 10 µM [9] [%] | inhibition of growth at 10 µM [10] [%] | inhibition of growth at 10 µM [11] [%] | inhibition of growth at 10 µM [12] [%] | inhibition of growth at 10 µM [13] [%] | inhibition of growth at 10 µM [14] [%] | inhibition of growth at 10 µM [15] [%] | inhibition of growth at 10 µM [16] [%] | inhibition of growth at 10 µM [17] [%] | inhibition of growth at 10 µM [18] [%] | inhibition of growth at 10 µM [19] [%] | inhibition of growth at 10 µM [20] [%] | also measured |
| --- | --- | --- | --- | --- | --- | --- | --- | --- | --- | --- | --- | --- | --- | --- | --- | --- | --- | --- | --- | --- | --- |
| CCOC(=O)C1=C(C)NC(SCc2nnc(-c3ccc(Cl)cc3)o2)=NC1c1ccccc1 (stereo not given) | 31.4 | 21.8 | 31.3 | < 10 | < 10 | < 10 | < 10 | 12.4 | 20.4 | < 10 | 42.7 | < 10 | < 10 | 14.7 | 53.8 | < 10 | 11.4 | 18.2 | < 10 | < 10 | inhibition of growth at 10 µM [21]: 23.4%; inhibition of growth at 10 µM [22]: < 10%; inhibition of growth at 10 µM [23]: 38%; inhibition of growth at 10 µM [24]: 24.9%; inhibition of growth at 10 µM [25]: 11.1%; inhibition of growth at 10 µM [26]: 19.4%; inhibition of growth at 10 µM [27]: 25.2%; inhibition of growth at 10 µM [28]: < 10%; inhibition of growth at 10 µM [29]: 40.1%; inhibition of growth at 10 µM [30]: 34.5% |
| CCOC(=O)C1=C(C)NC(SCc2nnc(-c3ccc(Cl)cc3)o2)=NC1c1cccc(Cl)c1 (stereo not given) | 43 | 29.5 | 45 | < 10 | 13.5 | < 10 | 17.3 | 38.2 | 33.7 | 10.3 | 46.9 | < 10 | 16.9 | < 10 | 69.2 | 16.8 | < 10 | 32 | 18.9 | < 10 | inhibition of growth at 10 µM [21]: 25.5%; inhibition of growth at 10 µM [22]: 14.6%; inhibition of growth at 10 µM [23]: 80.4%; inhibition of growth at 10 µM [24]: 16.4%; inhibition of growth at 10 µM [25]: 17.7%; inhibition of growth at 10 µM [26]: 35.9%; inhibition of growth at 10 µM [27]: 27.5%; inhibition of growth at 10 µM [28]: < 10%; inhibition of growth at 10 µM [29]: 49%; inhibition of growth at 10 µM [30]: 39.9% |
